Source: ChEMBL document CHEMBL1781996, “Potential anti-inflammatory constituents of the stems of Gordonia chrysandra” (J Nat Prod, 2011)

How the values were obtained:
[1] = Antiinflammatory activity in rat Polymorphonuclear leukocyte assessed as inhibition of LPS-induced nitric oxide production at 5 uM; format: functional
How it was run: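 Rat polymorphonuclear leukocytes stimulated with LPS; compounds tested at 5 μM, with dexamethasone at the same concentration as positive control. NO in culture supernatant was read by Griess reaction: equal volume of reagent (0.1% naphthylethylenediamine, 1% sulfanilamide in 5% phosphoric acid), 20 min at room temperature, A540, against sodium nitrite standards. Percent inhibition, n = 3.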

[2] = Antiinflammatory activity in Macrophage assessed as LPS-induced nitric oxide production by Griess assay; format: functional, cell-based
How it was run: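 LPS-activated macrophages. Nitrite in culture supernatant was measured by the Griess reaction: supernatant mixed with an equal volume of Griess reagent (0.1% w/v N-(1-naphthyl)ethylenediamine dihydrochloride plus 1% w/v sulfanilamide in 5% v/v phosphoric acid, combined within 1 h of use), 20 min at room temperature, then A540. Sodium nitrite standards were used. Result reported as IC50.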

| IC50 [2] [nM] | SMILES | inhibition at 5 µM [1] [%] |
| --- | --- | --- |
|  | C[C@@H]1O[C@@H](O[C@H]2[C@H](O[C@@H]3[C@@H](O)[C@H](O[C@H]4CC[C@]5(C)[C@H]6CC=C7[C@@H]8CC(C)(C)CC[C@]8(C(=O)O[C@@H]8O[C@H](CO)[C@@H](O)[C@H](O)[C@H]8O)[C@H](O)C[C@@]7(C)[C@]6(C)CC[C@H]5C4(C)C)O[C@H](C(=O)O)[C@H]3O)OC[C@H](O)[C@@H]2O)[C@H](O)[C@H](O)[C@H]1O [GORDONOSIDE M] | 2.9 |
|  | COc1cc(C(=O)OC[C@H]2O[C@@H](Oc3cc(O)c(OC)c(OC)c3)[C@H](O)[C@@H](O)[C@@H]2O)cc(OC)c1O | 4.7 |
|  | COc1cc(C(=O)OC[C@H]2O[C@@H](Oc3cc(O)c(OC)c(OC)c3)[C@H](O)[C@@H](O)[C@@H]2O)ccc1O | 6.5 |
|  | C[C@@H]1C[C@H]2[C@@H]3CCC4=CC(=O)C=C[C@]4(C)[C@@]3(F)[C@@H](O)C[C@]2(C)[C@@]1(O)C(=O)CO [DEXAMETHASONE] | 74.7 |
|  | C/C=C(/C)C(=O)O[C@H]1CC(C)(C)C[C@H]2C3=CC[C@@H]4[C@@]5(C)CC[C@H](O[C@@H]6O[C@H](C(=O)O)[C@@H](O)[C@H](O[C@@H]7OC[C@H](O)[C@H](O)[C@H]7O[C@@H]7OC[C@@H](O)[C@H](O)[C@H]7O)[C@H]6O[C@@H]6O[C@H](CO)[C@H](O)[C@H](O)[C@H]6O)C(C)(C)[C@@H]5CC[C@@]4(C)[C@]3(C)[C@@H](O)[C@@H](O)[C@@]12CO [GORDONOSIDE J] | 9.1 |
|  | CC1(C)CC[C@]2(C(=O)O[C@@H]3O[C@H](CO)[C@@H](O)[C@H](O)[C@H]3O)[C@H](O)C[C@]3(C)C(=CC[C@@H]4[C@@]5(C)CC[C@H](O[C@@H]6O[C@H](C(=O)O)[C@@H](O)[C@H](O[C@@H]7OC[C@H](O)[C@H](O)[C@H]7O[C@@H]7OC[C@@H](O)[C@H](O)[C@H]7O)[C@H]6O[C@@H]6O[C@H](CO)[C@@H](O)[C@H](O)[C@H]6O)C(C)(C)[C@@H]5CC[C@]43C)[C@@H]2C1 [GORDONOSIDE N] | 8.9 |
| 140 | C/C=C(/C)C(=O)O[C@H]1CC(C)(C)C[C@H]2C3=CC[C@@H]4[C@@]5(C)CC[C@H](O[C@@H]6O[C@H](C(=O)O)[C@@H](O)[C@H](O[C@@H]7OC[C@H](O)[C@H](O)[C@H]7O[C@@H]7OC[C@@H](O)[C@H](O)[C@H]7O)[C@H]6O[C@@H]6O[C@H](CO)[C@H](O)[C@H](O)[C@H]6O)C(C)(C)[C@@H]5CC[C@@]4(C)[C@]3(C)C[C@@H](O)[C@@]12CO [GORDONOSIDE I] | 96.6 |
|  | C[C@@H]1O[C@@H](O[C@@H]2[C@@H](O)[C@H](O[C@H]3[C@H](O[C@H]4CC[C@]5(C)[C@H]6CC=C7[C@@H]8CC(C)(C)CC[C@]8(C(=O)O[C@@H]8O[C@H](CO)[C@@H](O)[C@H](O)[C@H]8O)[C@H](O)C[C@@]7(C)[C@]6(C)CC[C@H]5C4(C)C)O[C@H](C(=O)O)[C@@H](O)[C@@H]3O[C@@H]3OC[C@@H](O)[C@H](O)[C@H]3O)O[C@H](CO)[C@H]2O)[C@H](O)[C@H](O)[C@H]1O [GORDONOSIDE P] | 5.9 |
|  | CC1(C)CC[C@]2(C(=O)O[C@@H]3O[C@H](CO)[C@@H](O)[C@H](O)[C@H]3O)[C@H](O)C[C@]3(C)C(=CC[C@@H]4[C@@]5(C)CC[C@H](O[C@@H]6O[C@H](C(=O)O)[C@@H](O)[C@H](O[C@@H]7OC[C@H](O)[C@H](O)[C@H]7O[C@@H]7OC[C@H](O)[C@H](O)[C@H]7O)[C@H]6O)C(C)(C)[C@@H]5CC[C@]43C)[C@@H]2C1 [GORDONOSIDE L] | 14 |
|  | CC1(C)CC[C@]2(C(=O)O[C@@H]3O[C@H](CO)[C@@H](O)[C@H](O)[C@H]3O)[C@H](O)C[C@]3(C)C(=CC[C@@H]4[C@@]5(C)CC[C@H](O[C@@H]6O[C@H](C(=O)O)[C@@H](O)[C@H](O[C@@H]7OC[C@H](O)[C@H](O)[C@H]7O[C@@H]7OC[C@@H](O)[C@H](O)[C@H]7O)[C@H]6O[C@@H]6O[C@H](CO)[C@H](O)[C@H](O)[C@H]6O)C(C)(C)[C@@H]5CC[C@]43C)[C@@H]2C1 [GORDONOSIDE O] | 12.6 |
|  | CC1(C)CC[C@]2(C(=O)O[C@@H]3O[C@H](CO)[C@@H](O)[C@H](O)[C@H]3O)[C@H](O)C[C@]3(C)C(=CC[C@@H]4[C@@]5(C)CC[C@H](O[C@@H]6O[C@H](C(=O)O)[C@@H](O)[C@H](O[C@@H]7OC[C@H](O)[C@H](O)[C@H]7O)[C@H]6O)C(C)(C)[C@@H]5CC[C@]43C)[C@@H]2C1 [GORDONOSIDE K] | 6.4 |
